Reference: PMC3304101 (Journal of Medicinal Chemistry, 2010)
Where a name gives a salt, the structure may show the parent alone. Read-outs that look alike come from different tables or passages of the source.

Experiments:
[1] = Hydrolysis in pH 6.0 uptake buffer; assay type: physicochemical; conditions: 37 °C, * no area decrease detected in HPLC after 2 h, ** less than 5% decrease after 2 h
[2] = Hydrolysis in pH 7.4 phosphate buffer; assay type: physicochemical
Procedure, shortened: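 Test compound (200 mM DMSO stock) in 10 mM phosphate buffer, pH 7.4, at 37 °C. Sampled at 0, 5, 10, 30, 60 and 120 min, quenched in 0.1% TFA, HPLC. Pseudo-first-order k from ln(remaining) vs time; t1/2=0.693/k; triplicate.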

HeLa cell homogenates = test: Hydrolysis in HeLa cell homogenates; assay type: in vitro ADME; conditions: 500 μg/mL protein, 37 °C; * no area decrease detected in HPLC after 2 h
Caco-2 cell homogenates = test: Hydrolysis in Caco-2 cell homogenates; assay type: in vitro ADME; conditions: 500 μg/mL protein, 37 °C; * no area decrease detected in HPLC after 2 h
HeLa/hPEPT1 cells = test: Direct uptake in HeLa/hPEPT1 cells; assay type: cell-based, human; conditions: for remaining in donor solution after 1 h: direct uptake study, HeLa/hPEPT1 and normal HeLa cells
Procedure, shortened: (§1)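 HeLa cells grown 5 days in 12-well plates; the hPEPT1 set was infected with hPEPT1 adenovirus 3 days before, and uninfected HeLa served as control. After a wash and 15 min preincubation in uptake buffer (pH 6.0, MES) at 37 °C, cells took 1 mM test compound for 60 min at 37 °C. Then washed ice-cold, sonicated, TFA-precipitated (7% final), HPLC; protein measured by DC assay; triplicate.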

rat jejunum = test: In situ single-pass rat jejunum perfusion; assay type: in vivo; conditions: 0.1 mM, pH 6.5, compared to co-perfused metoprolol; result in words (Figure 3)
Procedure, shortened: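 Male Wistar rats, 250–280 g, fasted 12–18 h, anesthetized i.m. with ketamine-xylazine; ~10 cm jejunal segment cannulated in situ at 37 °C. Perfused at 0.2 mL/min with pH 6.5 MES buffer containing 0.1 mM test compound, 0.4 mg/mL metoprolol and phenol red. Samples every 10 min for 1 h after 1 h steady state; HPLC. […], outlet corrected by phenol red; n=4.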

hPEPT1 = molecular target: T1, hPEPT1 (Homo sapiens, UniProt P46059); test: [3H]Gly-Sar uptake inhibition in HeLa/hPEPT1 cells; assay type: cell-based
T1 sequence (P46059 1-708): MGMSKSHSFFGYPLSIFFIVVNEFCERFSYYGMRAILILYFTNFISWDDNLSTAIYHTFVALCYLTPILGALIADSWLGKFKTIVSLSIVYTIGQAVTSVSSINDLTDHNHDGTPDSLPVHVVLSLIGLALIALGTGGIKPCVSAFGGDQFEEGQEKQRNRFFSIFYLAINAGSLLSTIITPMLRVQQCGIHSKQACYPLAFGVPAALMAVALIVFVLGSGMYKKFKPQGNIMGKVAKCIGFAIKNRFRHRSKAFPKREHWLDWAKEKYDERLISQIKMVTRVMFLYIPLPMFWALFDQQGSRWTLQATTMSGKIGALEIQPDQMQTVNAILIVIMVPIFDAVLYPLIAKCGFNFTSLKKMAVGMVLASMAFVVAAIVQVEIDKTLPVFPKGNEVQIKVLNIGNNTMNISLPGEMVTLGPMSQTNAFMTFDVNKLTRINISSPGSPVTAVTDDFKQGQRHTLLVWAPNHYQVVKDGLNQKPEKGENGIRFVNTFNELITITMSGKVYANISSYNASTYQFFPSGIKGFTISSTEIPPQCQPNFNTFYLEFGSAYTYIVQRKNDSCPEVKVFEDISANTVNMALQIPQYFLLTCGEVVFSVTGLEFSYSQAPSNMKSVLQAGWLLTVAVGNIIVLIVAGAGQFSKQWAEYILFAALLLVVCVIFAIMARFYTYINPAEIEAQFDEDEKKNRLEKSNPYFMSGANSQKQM
Procedure, shortened: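 HeLa cells infected with hPEPT1 adenovirus 3 days before assay. Incubated 30 min at 37 °C in pH 6.0 MES uptake buffer with 10 μM Gly-Sar (0.1 μM [3H]) plus 0.05–5 mM test compound. Washed three times ice-cold, lysed in 0.1% SDS, scintillation counted. IC50 by nonlinear fitting; n=4.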

Caco-2 monolayers = test: Caco-2 monolayer permeability study; assay type: in vitro ADME; conditions: for Apparent apical-to-basolateral permeability coefficient (Papp): 200 μM, apical pH 6.0, basolateral pH 7.5, result in words (Figure 1)
Procedure, shortened: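 Caco-2 cells grown on collagen-coated 3.0 μm-pore transwell inserts and used 22–23 days post-seeding; TEER checked before and after. After 15 min preincubation at 37 °C, apical MES buffer (pH 6.0) replaced with 200 μM test compound, basolateral HEPES buffer (pH 7.5). Basolateral aliquots taken at set intervals and replaced with fresh buffer; HPLC. Papp=(1/C0A)(dQ/dt), steady-state rate; triplicate.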

[3] = cited from earlier work
HeLa cells = test: Direct uptake in normal HeLa cells; assay type: cell-based; conditions: 1 mM test compound, pH 6.0, 60 min
Procedure, shortened: as §1

[4] = substrate: CC(C)[C@H](N)C(=O)OCCOCn1cnc2c(=O)[nH]c(N)nc21; test: hVACVase-mediated hydrolysis; assay type: biochemical, human; conditions: other: recombinant hVACVase, 50 mM HEPES pH 7.4, 37 °C
[5] = substrate: CC(C)[C@H](N)C(=O)OCc1cccc(NC(=N)N)c1; test: hVACVase-mediated hydrolysis; assay type: biochemical, human; conditions: other: recombinant hVACVase, 50 mM HEPES pH 7.4, 37 °C
[6] = substrate: CC[C@H](C)[C@H](N)C(=O)OCc1cccc(N=C(N)N)c1; test: hVACVase-mediated hydrolysis; assay type: biochemical, human; conditions: other: recombinant hVACVase, 50 mM HEPES pH 7.4, 37 °C
[7] = substrate: NC(N)=Nc1cccc(COC(=O)[C@@H](N)Cc2ccccc2)c1; test: hVACVase-mediated hydrolysis; assay type: biochemical, human; conditions: other: recombinant hVACVase, 50 mM HEPES pH 7.4, 37 °C

N=C(N)Nc1cccc(CO)c1 [3-HPG, [3-(hydroxymethyl)phenyl]guanidine]
Half-lives, pH 6 buffer [1]: stable ^* | Half-lives, pH 7.4 buffer ([2]; 10 mM phosphate buffer pH 7.4, 37 °C, * no area decrease detected in HPLC after 2 h): stable ^* | Half-lives, HeLa cell homogenates (HeLa cell homogenates): stable ^* | Half-lives, Caco-2 cell homogenates (Caco-2 cell homogenates): stable ^* | remaining in donor solution after 1 h (HeLa/hPEPT1 cells): > 95% | Effective permeability (Peff), rat jejunum (rat jejunum): very low

CC[C@H](C)[C@H](N)C(=O)OCc1ccccc1 [Ile-OBz, L-Isoleucine benzyl ester 4-toluenesulfonate salt]
IC50 (hPEPT1): 1050 ± 130 µM

NC(N)=Nc1cccc(COC(=O)[C@@H](N)Cc2ccccc2)c1 [Phe-3-HPG, L-Phenylalnine [3-[(aminoiminomethyl)amino]phenyl]methyl ester]
Half-lives, pH 6 buffer [1]: stable ^** | remaining in donor solution after 1 h (HeLa/hPEPT1 cells): > 80% | Apparent apical-to-basolateral permeability coefficient (Papp) (Caco-2 monolayers): didn’t show significantly different permeability than 3-HPG

N[C@@H](Cc1ccccc1)C(=O)OCc1ccccc1 [Phe-OBz, L-phenylalanine benzyl ester hydrochloride]
IC50 (hPEPT1): > 3000 µM

CC(C)[C@H](N)C(=O)OCc1ccccc1 [Val-OBz, L-valine benzyl ester hydrochloride]
IC50 (hPEPT1): 390 ± 40 µM

CC1CNc2c(cccc2S(=O)(=O)N[C@@H](CCCNC(=N)N)C(=O)N2CC[C@@H](C)C[C@@H]2C(=O)O)C1 (stereo partly drawn) [argatroban]
oral bioavailability ([3]; in vivo, po): low oral bioavailability

CC(C)[C@H](N)C(=O)OCCOCn1cnc2c(=O)nc(N)[nH]c21 [valacyclovir]
Half-lives, pH 6 buffer [1]: stable ^* | half-life at 200 µM ([2]; phosphate buffer, pH 7.4): 13.8 ± 0.417 h | remaining in donor solution after 1 h (HeLa/hPEPT1 cells): > 95% | hPEPT1/control (HeLa/hPEPT1 cells; ratio of uptake in HeLa/hPEPT1 cells to uptake in normal HeLa cells (fold)): > 25 | uptake, HeLa cells (HeLa cells): < 0.2 nmol/mg in 60 min | oral bioavailability [3]: more than 50%

CC(C)[C@H](N)C(=O)OCC(CO)OCn1cnc2c(=O)nc(N)[nH]c21 (stereo partly drawn) [valganciclovir]
oral bioavailability [3]: more than 50%

CC(=O)N[C@H]1[C@H]([C@H](O)[C@H](O)CO)OC(C(=O)O)=C[C@@H]1N=C(N)N [zanamivir]
oral bioavailability ([3]; result in words): low oral bioavailability

D-Valine [3-[(aminoiminomethyl)amino]phenyl]methyl ester [D-Val-3-HPG]
Apparent apical-to-basolateral permeability coefficient (Papp) (Caco-2 monolayers): no transport | Stability in apical side during Caco-2 permeability study (Caco-2 monolayers; percentage of ester form in donor solution at 120 min): 98.8 ± 0.1%

B1: hVACVase (Homo sapiens) (protein)
chain: SVTSAKVAVNGVQLHYQQTGEGDHAVLLLPGMLGSGETDFGPQLKNLNKKLFTVVAWDPRGYGHSRPPDRDFPADFFERDAKDAVDLMKALKFKKVSLLGWSDGGITALIAAAKYPSYIHKMVIWGANAYVTDEDSMIYEGIRDVSKWSERTRKPLEALYGYDYFARTCEKWVDGIRQFKHLPDGNICRHLLPRVQCPALIVHGEKDPLVPRFHADFIHKHVKGSRLHLMPEGKHNLHLRFADEFNKLAEDFLQ
Km [4]: 68 ± 4 µM | Vmax [4]: 120 µmol/min/mg | kcat [4]: 58 ± 1 s⁻¹ | kcat/Km [4]: 850000 ± 66000 M⁻¹ s⁻¹ | Km [5]: 46 ± 5 µM | Vmax [5]: 321 µmol/min/mg | kcat [5]: 154 ± 4 s⁻¹ | kcat/Km [5]: 3.37e+06 ± 460000 M⁻¹ s⁻¹ | Km [6]: 9.0 ± 1.2 µM | Vmax [6]: 30 µmol/min/mg | kcat [6]: 14 ± 1 s⁻¹ | kcat/Km [6]: 1.58e+06 ± 260000 M⁻¹ s⁻¹ | Km [7]: 207 ± 16 µM | Vmax [7]: 718 µmol/min/mg | kcat [7]: 345 ± 8 s⁻¹ | kcat/Km [7]: 1.66e+06 ± 160000 M⁻¹ s⁻¹
